Common to all, as to type: functional
The subject of one test is Enterococcus faecalis. In words: Antibacterial activity against vancomycin resistant Enterococcus faecalis ATCC 700802 assessed as inhibition of bacterial growth incubated for 22 to 24 hrs. To be noted: time 22-24 hrs. An outline of the steps: (§1)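 Broth microdilution MIC. Strains were subcultured on Soybean Casein Digest Agar, and inocula were taken from mid-log culture, adjusted to McFarland (~10⁸ CFU/mL), then diluted to ~10⁵ CFU/mL. Serial dilutions ran from 64 to 0.03 µg/mL. Plates were incubated 22–24 h at 37 °C, in triplicate. MIC was the lowest concentration with no visible growth.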

Another test concerns Acinetobacter baumannii. As to the kind of experiment: Antibacterial activity against clinical isolate Acinetobacter baumannii BAA 747 assessed as inhibition of bacterial growth incubated for 22 to 24 hrs. As to conditions: time 22-24 hrs.
Test [1] relates to Staphylococcus aureus. As to the kind of experiment: Antibacterial activity against methicillin resistant Staphylococcus aureus ATCC 33591 assessed as inhibition of bacterial growth incubated for 22 to 24 hrs. As to conditions: time 22-24 hrs. An outline of the steps: as §1
Test [2] relates to Mycobacterium tuberculosis. In words: Antibacterial activity against Mycobacterium tuberculosis H37Rv ATCC 25618 assessed as inhibition of bacterial growth incubated for 2 days by CLSI protocol based broth microdilution method. As to conditions: H37Rv ATCC 25618, 48 h, time 2 day.
Test [3] has as its system Staphylococcus aureus. As to the kind of experiment: Antibacterial activity against methicillin sensitive Staphylococcus aureus ATCC 29213 assessed as inhibition of bacterial growth incubated for 22 to 24 hrs. As to conditions: time 22-24 hrs. The essentials:
(§2)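 Broth MIC referenced to an earlier protocol. Inocula come from mid-log cultures sub-cultured on soybean casein digest agar, adjusted to McFarland (~10⁸ CFU/mL), then diluted to ~10⁵ CFU/mL. Compounds and controls are serially diluted from 64 to 0.03 µg/mL. Tested in triplicate, read after 22–24 h at 37 °C. MIC is the lowest concentration with no visible growth.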

For test [4], the system named is Mycolicibacterium smegmatis. As to the kind of experiment: Antibacterial activity against Mycobacterium smegmatis ATCC 607 assessed as inhibition of bacterial growth incubated for 2 days by CLSI protocol based broth microdilution method. As to conditions: ATCC 607, 48 h, time 2 day. The essentials: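 CLSI broth microdilution in Middlebrook 7H9 with 10% ADC. Compounds are dissolved in DMSO at 4.0 mg/mL (stock) and serially diluted from 64 to 0.015 µg/mL. Inoculum is ~10⁵ CFU/mL, checked by plating on 7H11 agar. Rifampin and levofloxacin are positive controls; drug-free broth with DMSO is the negative control. Growth inhibition is read after 2 days at 37 °C as MIC.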

The test system of the next test is Escherichia coli. As to the kind of experiment: Antibacterial activity against clinical isolate Escherichia coli AB 117 assessed as inhibition of bacterial growth incubated for 22 to 24 hrs. To be noted: time 22-24 hrs.
Another test concerns Klebsiella pneumoniae. As to the kind of experiment: Antibacterial activity against clinical isolate Klebsiella pneumoniae AB 356 assessed as inhibition of bacterial growth incubated for 22 to 24 hrs. As to conditions: time 22-24 hrs.
In test [5] the test system is Staphylococcus epidermidis. As to the kind of experiment: Antibacterial activity against clinical isolate methicillin resistant Staphylococcus epidermidis AB 735 assessed as inhibition of bacterial growth incubated for 22 to 24 hrs. To be noted: time 22-24 hrs.
In the next test the test system is Moraxella catarrhalis. As to the kind of experiment: Antibacterial activity against Moraxella catarrhalis ATCC 25238 assessed as inhibition of bacterial growth incubated for 22 to 24 hrs. To be noted: time 22-24 hrs. The essentials: as §2
The next test deals with Enterococcus faecium. As to the kind of experiment: Antibacterial activity against Enterococcus faecium ATCC 49624 assessed as inhibition of bacterial growth incubated for 22 to 24 hrs. As to conditions: time 22-24 hrs. The essentials: as §2
The test system of another test is Pseudomonas aeruginosa. In words: Antibacterial activity against clinical isolate Pseudomonas aeruginosa AB 645 assessed as inhibition of bacterial growth incubated for 22 to 24 hrs. As to conditions: time 22-24 hrs.

Structures are written as SMILES. ≈ marks a conversion by molar mass, not a printed value.

The MIC is the smallest concentration in the dilution series that meets the test's criterion for growth inhibition. With `COc1ccc2nc(CN3CCN(S(=O)(=O)c4ccc(NC(C)=O)cc4)CC3)cc(OC)c2c1`, the MIC (in the test on Enterococcus faecalis; in the test on Acinetobacter baumannii; in the test on Staphylococcus aureus [1]; in [2]; in the test on Staphylococcus aureus [3]; in [4]) was over 64 µg/mL throughout. In addition, the MIC (in the test on Escherichia coli; in the test on Klebsiella pneumoniae; in test [5]; with Moraxella catarrhalis; in the test with Enterococcus faecium; in the test with Pseudomonas aeruginosa) was over 64 µg/mL throughout.

With `COc1ccc2nc(CN3CCN(S(=O)(=O)c4ccccc4C(F)(F)F)CC3)cc(OC)c2c1`, the minimal inhibitory concentration (MIC) in the test with Enterococcus faecalis is 64 µg/mL (≈ 129 µM); with Acinetobacter baumannii it was over 64 µg/mL; in the test on Staphylococcus aureus [1] it was 32 µg/mL (≈ 64.6 µM); in test [2], over 64 µg/mL; in the test with Staphylococcus aureus [3], 4 µg/mL (≈ 8.07 µM); in test [4], over 64 µg/mL. Also, the minimal inhibitory concentration (MIC) was 16 µg/mL (≈ 32.3 µM) with Escherichia coli; over 64 µg/mL in the test with Klebsiella pneumoniae; 16 µg/mL (≈ 32.3 µM) in test [5]; 1 µg/mL (≈ 2.02 µM) in the test on Moraxella catarrhalis; 8 µg/mL (≈ 16.1 µM) with Enterococcus faecium; over 64 µg/mL in the test with Pseudomonas aeruginosa.

With `COc1ccc2nc(CN3CCN(S(=O)(=O)c4cccs4)CC3)cc(OC)c2c1`, the MIC with Enterococcus faecalis is over 64 µg/mL; in the test on Acinetobacter baumannii, over 64 µg/mL; with Staphylococcus aureus [1], over 64 µg/mL; in test [2], over 64 µg/mL; with Staphylococcus aureus [3] it was over 64 µg/mL; in test [4], 32 µg/mL (≈ 73.8 µM). The MIC (in the test with Escherichia coli; in the test on Klebsiella pneumoniae; in [5]; in the test on Moraxella catarrhalis; in the test on Enterococcus faecium; with Pseudomonas aeruginosa) was over 64 µg/mL in each case.

On to `COc1ccc2nc(CN3CCN(C(=O)c4ccccc4F)CC3)cc(OC)c2c1`, for which the MIC (in the test with Enterococcus faecalis; in the test with Acinetobacter baumannii; with Staphylococcus aureus [1]; in [2]; with Staphylococcus aureus [3]; in test [4]) was over 64 µg/mL throughout. In addition, the MIC (in the test on Escherichia coli; in the test with Klebsiella pneumoniae; in test [5]; with Moraxella catarrhalis; with Enterococcus faecium; with Pseudomonas aeruginosa) was over 64 µg/mL each time.

Turning to `COc1ccc2nc(CN3CCN(S(=O)(=O)c4c(C)cc(C)cc4C)CC3)cc(OC)c2c1`, the minimal inhibitory concentration (MIC) (with Enterococcus faecalis; in the test on Acinetobacter baumannii; in the test with Staphylococcus aureus [1]; in test [2]; in the test with Staphylococcus aureus [3]; in test [4]) was over 64 µg/mL in each case. For the same molecule, the MIC (with Escherichia coli; in the test on Klebsiella pneumoniae; in test [5]; in the test on Moraxella catarrhalis; in the test on Enterococcus faecium; in the test with Pseudomonas aeruginosa) was over 64 µg/mL in each case.

On to `CNS(=O)(=O)N1CCN(Cc2cc(OC)c3cc(OC)ccc3n2)CC1`, for which the MIC (in the test on Enterococcus faecalis; in the test on Acinetobacter baumannii; in the test with Staphylococcus aureus [1]; in test [2]; in the test with Staphylococcus aureus [3]; in test [4]) was over 64 µg/mL in each case. Moreover, the MIC (with Escherichia coli; in the test on Klebsiella pneumoniae; in test [5]; with Moraxella catarrhalis; in the test on Enterococcus faecium; in the test on Pseudomonas aeruginosa) was over 64 µg/mL each time.

For `COc1ccc2nc(CN3CCN(C(=O)c4ccc(Cl)c(Cl)c4)CC3)cc(OC)c2c1`, the MIC (with Enterococcus faecalis; with Acinetobacter baumannii; in the test on Staphylococcus aureus [1]; in [2]; in the test on Staphylococcus aureus [3]; in test [4]) was over 64 µg/mL each time. Also, the MIC in the test with Escherichia coli was over 64 µg/mL; in the test on Klebsiella pneumoniae, over 64 µg/mL; in [5] it was over 64 µg/mL; in the test with Moraxella catarrhalis it was 64 µg/mL (≈ 139 µM); in the test on Enterococcus faecium, over 64 µg/mL; with Pseudomonas aeruginosa it was over 64 µg/mL.

`COc1ccc2nc(CN3CCN(S(=O)(=O)c4cccc5ccccc45)CC3)cc(OC)c2c1`: the MIC (in the test on Enterococcus faecalis; in the test with Acinetobacter baumannii; in the test with Staphylococcus aureus [1]; in test [2]; in the test on Staphylococcus aureus [3]; in [4]) was over 64 µg/mL each time. The MIC (in the test with Escherichia coli; in the test with Klebsiella pneumoniae; in [5]; in the test on Moraxella catarrhalis; with Enterococcus faecium; in the test on Pseudomonas aeruginosa) was over 64 µg/mL throughout.

As to `COc1ccc2nc(CN3CCN(C(=O)c4c(Cl)cccc4Cl)CC3)cc(OC)c2c1`, the minimum inhibitory concentration (MIC) (in the test on Enterococcus faecalis; in the test with Acinetobacter baumannii; in the test on Staphylococcus aureus [1]; in [2]; in the test on Staphylococcus aureus [3]; in test [4]) was over 64 µg/mL throughout. Also, the MIC (in the test on Escherichia coli; with Klebsiella pneumoniae; in test [5]; in the test on Moraxella catarrhalis; in the test with Enterococcus faecium; in the test with Pseudomonas aeruginosa) was over 64 µg/mL throughout.

Regarding `COc1ccc2nc(CN3CCN(S(=O)(=O)c4c(F)c(F)c(F)c(F)c4F)CC3)cc(OC)c2c1`, the MIC (in the test with Enterococcus faecalis; in the test on Acinetobacter baumannii; with Staphylococcus aureus [1]; in [2]; with Staphylococcus aureus [3]; in [4]) was over 64 µg/mL throughout. The MIC (in the test on Escherichia coli; in the test with Klebsiella pneumoniae; in [5]; in the test with Moraxella catarrhalis; in the test on Enterococcus faecium; with Pseudomonas aeruginosa) was over 64 µg/mL each time.

For `COc1ccc2nc(CN3CCN(S(=O)(=O)c4ccc(F)cc4)CC3)cc(OC)c2c1`, the MIC (in the test on Enterococcus faecalis; in the test with Acinetobacter baumannii; in the test with Staphylococcus aureus [1]; in test [2]; in the test on Staphylococcus aureus [3]; in [4]) was over 64 µg/mL throughout. For the same molecule, the MIC (in the test on Escherichia coli; in the test with Klebsiella pneumoniae; in test [5]; with Moraxella catarrhalis; with Enterococcus faecium; with Pseudomonas aeruginosa) was over 64 µg/mL in each case.

As to `COc1ccc2nc(CN3CCN(C(=O)c4ccc(Cl)cc4Cl)CC3)cc(OC)c2c1`, the MIC (in the test on Enterococcus faecalis; with Acinetobacter baumannii; in the test with Staphylococcus aureus [1]; in test [2]; in the test with Staphylococcus aureus [3]; in test [4]) was over 64 µg/mL each time. The MIC (in the test on Escherichia coli; in the test on Klebsiella pneumoniae; in [5]; in the test on Moraxella catarrhalis; in the test with Enterococcus faecium; in the test on Pseudomonas aeruginosa) was over 64 µg/mL in each case.

With `O=C(O)c1cn(C2CC2)c2cc(N3CCNCC3)c(F)cc2c1=O` [CIPROFLOXACIN], the MIC with Enterococcus faecalis was found to be 0.5 µg/mL (≈ 1.51 µM); in the test with Staphylococcus aureus [1], 1 µg/mL (≈ 3.02 µM); with Staphylococcus aureus [3], 0.5 µg/mL (≈ 1.51 µM); in the test with Moraxella catarrhalis, 0.03 µg/mL (≈ 0.0905 µM); in the test with Enterococcus faecium, 2 µg/mL (≈ 6.04 µM).

As to `C[C@H]1COc2c(N3CCN(C)CC3)c(F)cc3c(=O)c(C(=O)O)cn1c23.C[C@H]1COc2c(N3CCN(C)CC3)c(F)cc3c(=O)c(C(=O)O)cn1c23.O` [LEVOFLOXACIN], the MIC in test [2] amounted to 2 µg/mL; in test [4] it was 0.125 µg/mL.

`CC(=O)NC[C@H]1CN(c2ccc(N3CCOCC3)c(F)c2)C(=O)O1` [LINEZOLID]: the minimal inhibitory concentration (MIC) is over 64 µg/mL with Acinetobacter baumannii; 8 µg/mL (≈ 23.7 µM) with Escherichia coli; over 64 µg/mL in the test on Klebsiella pneumoniae; 8 µg/mL (≈ 23.7 µM) in test [5]; 4 µg/mL (≈ 11.9 µM) in the test on Moraxella catarrhalis; 4 µg/mL (≈ 11.9 µM) in the test with Enterococcus faecium. Further, the minimal inhibitory concentration (MIC) in the test on Pseudomonas aeruginosa was over 64 µg/mL.

Turning to `CO[C@H]1/C=C/O[C@@]2(C)Oc3c(C)c(O)c4c(O)c(c(/C=N/N5CCN(C)CC5)c(O)c4c3C2=O)NC(=O)/C(C)=C\C=C\[C@H](C)[C@H](O)[C@@H](C)[C@@H](O)[C@@H](C)[C@H](OC(C)=O)[C@@H]1C` [RIFAMPIN], the MIC in [2] was determined as 4 µg/mL (≈ 4.86 µM); in [4], 0.5 µg/mL (≈ 0.608 µM).

Turning to `COc1cc(Cc2cnc(N)nc2N)cc(OC)c1OC` [TRIMETHOPRIM], the MIC with Enterococcus faecalis was 0.25 µg/mL (≈ 0.861 µM); in the test with Acinetobacter baumannii, over 8 µg/mL; in the test on Staphylococcus aureus [1], 8 µg/mL (≈ 27.6 µM); with Staphylococcus aureus [3], 4 µg/mL (≈ 13.8 µM); in the test on Escherichia coli, 16 µg/mL (≈ 55.1 µM); in the test with Klebsiella pneumoniae, 2 µg/mL (≈ 6.89 µM). Besides, the MIC in test [5] is over 8 µg/mL; in the test with Moraxella catarrhalis it was 4 µg/mL (≈ 13.8 µM); with Enterococcus faecium it was 0.03 µg/mL (≈ 0.103 µM); in the test with Pseudomonas aeruginosa it was over 8 µg/mL.
